mABHD4 FP: inhibitors of mouse ABHD4 | hit rate 0.54% among 370,000 | AID 720543 | Q8VD66 | inhibition, % at 8.92 µM | purified mABHD4, FP-Rh probe fluorescence polarization;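 active = inhibition exceeding the mean over every tested compound plus 3 SD, cut at about 30% in these data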
Target sequence (Q8VD66 whole entry, looked up): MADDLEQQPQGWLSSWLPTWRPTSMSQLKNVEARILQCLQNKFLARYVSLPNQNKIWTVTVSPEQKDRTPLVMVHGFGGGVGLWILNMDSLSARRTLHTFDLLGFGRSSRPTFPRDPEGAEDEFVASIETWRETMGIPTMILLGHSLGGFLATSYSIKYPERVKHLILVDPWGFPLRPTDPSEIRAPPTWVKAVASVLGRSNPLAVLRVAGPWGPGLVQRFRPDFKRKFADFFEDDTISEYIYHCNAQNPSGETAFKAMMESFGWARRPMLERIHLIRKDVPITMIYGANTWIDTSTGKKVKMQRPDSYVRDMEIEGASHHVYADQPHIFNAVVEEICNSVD
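Material: mouse ABHD4 enzyme, wild type; Benchmarks: S159A mutant high control, sample median low control; Buffer or medium: HEPES pH 7.0, NaCl, Pluronic buffer; Signal: fluorescence polarization; Read-out: percent inhibition of probe binding, normalized to plate controls; Timing: pre-incubation 45 min, probe exposure 60 min, at 25 °C; Dosing: 8.92 µM, single dose.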
SIAE inh: inhibitors of human sialic acid acetylesterase SIAE; Q9HAT2; SIAE FP-Rh probe binding, fluorescence polarization; inhibition, % at 9.66 µM; hit rate 0.69% among 370,000; AID 1053197;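 active = inhibition above a cutoff: mean of compounds within the control limits plus 3 SD of those, cut at about 17% in these data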
RBBP9 inh: human RBBP9 hydrolase inhibition; AID 1515; O75884; hit rate 0.2% among 220,000; inhibition, % at 7.94 µM; recombinant RBBP9, FP-Rh probe fluorescence polarization;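 active = inhibition above the campaign mean of all tested compounds plus 3 SD, cut at about 14% in these data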
Target sequence (O75884 whole entry, looked up): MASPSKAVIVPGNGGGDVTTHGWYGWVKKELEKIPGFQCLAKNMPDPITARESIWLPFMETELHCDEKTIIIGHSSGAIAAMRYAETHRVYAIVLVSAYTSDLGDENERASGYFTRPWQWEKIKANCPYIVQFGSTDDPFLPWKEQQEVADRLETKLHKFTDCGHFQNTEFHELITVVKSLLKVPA
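Measured by: FP readout at 525/598 nm; material: recombinant human RBBP9; also added: Serine-hydrolase probe FP-Rh, 375 nM pre-mixing; medium: Tris buffer pH 8.0, NaCl, Pluronic; replication: one well per compound; doses: one concentration, 7.94 µM nominal, 0.794% DMSO; timing: preincubation 30 min plus labeling 45 min at 25 °C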
HTRA1 inh: blocks human HTRA1 serine peptidase; AID 504803; recombinant HTRA1, FP-rhodamine activity-based probe, fluorescence polarization; Q92743; inhibition, % at 5.96 µM; hit rate 0.5% among 340,000; in the data active = inhibition above about 36%
SIAE confirm: confirmation of human SIAE inhibitors; shares compounds with SIAE inh; SIAE FP-Rh activity-based probe, fluorescence polarization; inhibition, % at 9.66 µM; hit rate 13% among 2,300;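 active = mean inhibition of the replicates above the hit cutoff set in the primary screen, cut at about 17% in these data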;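 also: inhibitors lower polarization as more probe stays unbound to SIAE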
Large screens that a line does not name were inactive (follow-up assays come after a bar, where shown). Hits are enriched below; roughly 1.4% of the tested compounds scored in any of these assays.

COCCN(C(=O)c1cc(-c2ccco2)nc2ccccc12)c1c(N)n(Cc2ccccc2)c(=O)[nH]c1=O	SIAE inh 42 (no result: RBBP9 inh) | SIAE confirm inactive
Nc1ccc2nc(-c3cc(Cl)c(N)c(Cl)c3)[nH]c2c1	SIAE inh 24 | SIAE confirm inactive
CC(=O)Nc1cc(-c2ccc(N3CCN(C)CC3)cc2)cn2c(-c3cccc(C(C)=O)c3)cnc12	none (no result: RBBP9 inh, HTRA1 inh)
CCN(CC)C(=O)CC[C@@H]1CC[C@]2(CCCN(Cc3cccs3)C2)O1	none (no result: RBBP9 inh, HTRA1 inh)
Cc1ccccc1N1CCN(S(=O)(=O)N(C)C)CC1	SIAE inh 21 | SIAE confirm inactive
Cc1noc(C)c1COC(=O)c1csc2c1CCC(C)C2 (configuration not stated)	SIAE inh 20 (no result: RBBP9 inh) | SIAE confirm inactive
COc1cccc(Nc2nc(CN)cs2)n1	SIAE inh 22 (no result: RBBP9 inh, HTRA1 inh) | SIAE confirm inactive
CCCCN1C(=O)C(=O)NC[C@@H]1Cc1ccc(O)cc1	none (no result: RBBP9 inh, HTRA1 inh)
O=C(CC[C@H]1O[C@@H](n2cnc3c(NC(=O)c4ccccc4)ncnc32)[C@H](O)[C@@H]1O)NCC1CCN(Cc2ccccc2)CC1	SIAE inh 34 (no result: RBBP9 inh, HTRA1 inh) | SIAE confirm 27
Nc1ccc(-c2nc3ccc(N)cc3[nH]2)cc1	SIAE inh 25 | SIAE confirm inactive
COc1ccc(/C=N/Nc2nc(-c3ccc(C)cc3)c(NC(C)=O)s2)cc1OC	none
NNC(=O)c1cc2ccccc2cc1O	SIAE inh 18 | SIAE confirm inactive
CCCCc1nnc(NC(=O)Cn2cnc3ccccc3c2=O)s1	none
c1coc(C2=Nc3cccc4cccc(c34)N2)c1	SIAE inh 23 | SIAE confirm inactive
Cc1ccc(NC(=O)Cn2c(CCC(=O)O)ccc2-c2cccs2)cc1Cl	SIAE inh 126 | SIAE confirm inactive
O=C(CSc1nnc(-c2cccnc2)n1-c1ccc(Cl)cc1)c1ccc(F)cc1	none (no result: RBBP9 inh, HTRA1 inh)
COc1ccc(S(=O)(=O)N(C)C[C@@H]2Oc3c(NC(=O)Nc4cccc5ccccc45)cccc3C(=O)N([C@@H](C)CO)C[C@H]2C)cc1	none (no result: RBBP9 inh, HTRA1 inh)
N#Cc1ccccc1CSc1nc(O)cc(=O)[nH]1	SIAE inh 17 | SIAE confirm inactive
COc1ccc(-c2csc(CCN3N=C(C)CC3=O)n2)cc1	SIAE inh 38 | SIAE confirm inactive
COCCN(C(=O)COC(=O)/C=C/c1cccs1)c1c(N)n(Cc2ccccc2)c(=O)[nH]c1=O	SIAE inh 21 (no result: RBBP9 inh) | SIAE confirm inactive
CCOC(=O)c1c(NC(=O)c2ccoc2C)sc2c1CCC2	SIAE inh 24 | SIAE confirm inactive
Nc1ccc2nc(-c3ccc(Cl)cc3)[nH]c2c1	SIAE inh 54 (no result: RBBP9 inh) | SIAE confirm inactive
CCc1nc2ccc(C(=O)NCc3ccccc3OC)cn2c1N(CC)CCN(C)C	none (no result: RBBP9 inh, HTRA1 inh)
CC(=O)N1CCN(C(=O)c2ccc(S(=O)(=O)Nc3ccccc3C)cc2)CC1	none (no result: RBBP9 inh)
CCCCCc1ccc(OCCCC[n+]2ccccc2)c(CCCCC)c1	none (no result: mABHD4 FP, SIAE inh)
CN(C)c1cccc(NC(=O)NC2(C)CCS(=O)(=O)C2)c1 (configuration not stated)	none (no result: RBBP9 inh)
CC(C)(C)c1ccc(OCCNC(=S)Nc2ccccc2)cc1	SIAE inh 17 | SIAE confirm inactive
CC(=O)Nc1cc(-c2cccc(NS(C)(=O)=O)c2)cn2c(-c3cccc(C(F)(F)F)c3)cnc12	none (no result: RBBP9 inh, HTRA1 inh)
CC(=O)N1CCN(c2ccc(NCc3ccc4c(c3)OCO4)cc2)CC1	SIAE inh 20 | SIAE confirm inactive
O=C(Cn1nnc(-c2ccc(N3CCOCC3)cc2)n1)c1ccc(F)cc1	none (no result: RBBP9 inh, HTRA1 inh)
COC(=O)c1ccc(CC(=O)c2ccc(O)cc2O)o1	none (no result: mABHD4 FP, SIAE inh)
CC12CC(O)C3C(CCC4=CC(=O)CCC43C)C1CCC2=CCO (configuration not stated)	none (no result: RBBP9 inh)
COC(=O)[C@@]12C[C@@H](CC(=O)NCc3ccc(C)o3)C(=O)N(Cc3ccccc3)C1=CCC(C)(C)C2	none (no result: RBBP9 inh, HTRA1 inh)
O=C(Nc1ccc(-n2cnnn2)cc1)c1cn2ccccc2n1	none (no result: mABHD4 FP, SIAE inh)
O=C(Nc1ccccc1C(F)(F)F)c1ccsc1	none (no result: RBBP9 inh)
CCN1C(=O)/C(=C2/Sc3ccccc3N2CC)S/C1=N\c1ncn[nH]1	SIAE inh 19 | SIAE confirm inactive
O=C(Nc1ccc2ccccc2c1)C(c1ccc(C(F)(F)F)cc1)n1c(=O)c(-c2cc3ccccc3[nH]2)nc2ccccc21 (configuration not stated)	none (no result: RBBP9 inh, HTRA1 inh)
COC(=O)[C@]12CCCCC=C1N(Cc1ccc3c(c1)OCO3)C(=O)[C@H](CC(=O)NCc1ccc(C)o1)C2	none (no result: RBBP9 inh, HTRA1 inh)
COc1cc(/C=N\Nc2nc(-c3ccc(C)cc3)c(NC(C)=O)s2)ccc1O	SIAE inh 22 | SIAE confirm 33
CN(CC(=O)NCCCc1ccccc1)S(=O)(=O)c1ccc(Br)cc1	none (no result: RBBP9 inh)
O=C(C[n+]1cccc2ccccc21)c1ccc(Br)cc1	SIAE inh 20 (no result: RBBP9 inh) | SIAE confirm inactive
CCOc1ccc(-n2c(SCC(=O)c3ccc4ccccc4c3)nnc2-c2ccco2)cc1	none (no result: RBBP9 inh, HTRA1 inh)
O=C(CSc1nnc(-c2ccccc2)o1)NC1CCCC1	none (no result: RBBP9 inh)
Nc1ccc(C2=Nc3cccc4cccc(c34)N2)cc1	SIAE inh 24 | SIAE confirm inactive
CCCC(=O)N1CCC(O)(c2cccc(F)c2)CC1	SIAE inh 49 | SIAE confirm inactive
CCOC(=O)c1c(/N=C/C2=C(O)CCCC2=O)sc(C)c1C	SIAE inh 18 | SIAE confirm inactive
O=C(c1ccc2[nH]ccc2c1)N1CCCC(Nc2ccccc2)C1 (configuration not stated)	none (no result: RBBP9 inh)
Cc1nc2ccc(S(=O)(=O)NCC(=O)NCc3ccccc3Cl)cc2s1	none (no result: RBBP9 inh, HTRA1 inh)
S=c1[nH]ncn1/N=C/c1cccs1	none
CCOc1ccc(Nc2nc(N)c([N+](=O)[O-])c(NCc3ccccc3)n2)cc1	SIAE inh 20.2 | SIAE confirm 31.6
N#Cc1cc(N)ccc1Sc1ccc(Cl)cc1	none
CCCCCCCCCCCCCCCCCCNc1ccn(C2OC(COP(=O)(O)OCC3OC(n4cc(F)c(=O)[nH]c4=O)CC3O)C(O)C2O)c(=O)n1 (configuration not stated)	none (no result: SIAE inh, RBBP9 inh)
Cc1ccc(-n2c3c(cc(C(=O)NCCCN4CCOCC4)c2=O)C(=O)CC(C)(C)C3)cc1	SIAE inh 19 (no result: RBBP9 inh) | SIAE confirm inactive
NC(=O)COC(=O)c1c2c(nc3ccccc13)CCCCC2	SIAE inh 17 | SIAE confirm inactive
N#C/C(=C\c1cc2ccccc2nc1N1CCOCC1)C(=O)Nc1ccc(N2CCOCC2)cc1	SIAE inh 20 | SIAE confirm inactive
CCCCN1CNC(=S)N(c2cc(C)ccc2C)C1	none
CCn1nnnc1NCc1ccc(SC)cc1	SIAE inh 17 (no result: RBBP9 inh) | SIAE confirm inactive
COc1ccc(C(=O)C2(C(=O)NCc3ccccc3)CC(c3ccccn3)=NO2)cc1 (configuration not stated)	none (no result: RBBP9 inh, HTRA1 inh)
Cc1ccc(C)c(OCCC(=O)OCC(=O)N(C)c2c(N)n(Cc3ccccc3)c(=O)[nH]c2=O)c1	SIAE inh 17.6 (no result: RBBP9 inh) | SIAE confirm inactive
Cc1ccc(S(=O)(=O)Nc2ccc3c(c2)nc(CCN2CCN(c4ccccn4)CC2)n3C)cc1	SIAE inh 19 (no result: RBBP9 inh) | SIAE confirm inactive
CCC1CCC(N2CCN(c3ccc(F)cc3)CC2)CC1 (configuration not stated)	SIAE inh 17 (no result: RBBP9 inh) | SIAE confirm inactive
O=C(c1ccccc1)N1CCN(C(=O)c2ccc([N+](=O)[O-])cc2)CC1	none
NS(=O)(=O)c1ccc(N/N=C/C=C/c2ccccc2[N+](=O)[O-])cc1	SIAE inh 24 (no result: RBBP9 inh) | SIAE confirm inactive
Cc1cccc(S(=O)(=O)Nc2ccc(C)c3c2OC(C)(C)C3)c1	SIAE inh 24 | SIAE confirm inactive

Screening data (PubChem)
